A short description of assay [1]: Inhibition of bacterial lipoprotein lipase by FRET assay. Set-up: species or system Bacteria. In a few lines:
(§1)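 Purified enzymes: bacterial lipoprotein lipase (0.46 μg) or porcine pancreatic lipase type II (1.0 μg, suspended in 1:9 DMSO/water). Run in 50 mM Tris pH 7.4 with 10 mM CaCl2. Substrate was the pyrene-dinitrophenyl ether lipid FRET reporter at 25 μM, with compounds screened at 10 μM. Fluorescence was read at ex 320/em 400 nm, and percent inhibition was taken at 1.5 h; n = 1 or 2.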

The nature of assay [2]: Inhibition of porcine pancreatic lipase type 2 by FRET assay. Set-up: species or system Sus scrofa. In short, it runs like this: as §1
Assay [3] deals with T1, Diacylglycerol lipase-alpha (Homo sapiens) (UniProt Q9Y4D2).
T1 sequence (whole entry): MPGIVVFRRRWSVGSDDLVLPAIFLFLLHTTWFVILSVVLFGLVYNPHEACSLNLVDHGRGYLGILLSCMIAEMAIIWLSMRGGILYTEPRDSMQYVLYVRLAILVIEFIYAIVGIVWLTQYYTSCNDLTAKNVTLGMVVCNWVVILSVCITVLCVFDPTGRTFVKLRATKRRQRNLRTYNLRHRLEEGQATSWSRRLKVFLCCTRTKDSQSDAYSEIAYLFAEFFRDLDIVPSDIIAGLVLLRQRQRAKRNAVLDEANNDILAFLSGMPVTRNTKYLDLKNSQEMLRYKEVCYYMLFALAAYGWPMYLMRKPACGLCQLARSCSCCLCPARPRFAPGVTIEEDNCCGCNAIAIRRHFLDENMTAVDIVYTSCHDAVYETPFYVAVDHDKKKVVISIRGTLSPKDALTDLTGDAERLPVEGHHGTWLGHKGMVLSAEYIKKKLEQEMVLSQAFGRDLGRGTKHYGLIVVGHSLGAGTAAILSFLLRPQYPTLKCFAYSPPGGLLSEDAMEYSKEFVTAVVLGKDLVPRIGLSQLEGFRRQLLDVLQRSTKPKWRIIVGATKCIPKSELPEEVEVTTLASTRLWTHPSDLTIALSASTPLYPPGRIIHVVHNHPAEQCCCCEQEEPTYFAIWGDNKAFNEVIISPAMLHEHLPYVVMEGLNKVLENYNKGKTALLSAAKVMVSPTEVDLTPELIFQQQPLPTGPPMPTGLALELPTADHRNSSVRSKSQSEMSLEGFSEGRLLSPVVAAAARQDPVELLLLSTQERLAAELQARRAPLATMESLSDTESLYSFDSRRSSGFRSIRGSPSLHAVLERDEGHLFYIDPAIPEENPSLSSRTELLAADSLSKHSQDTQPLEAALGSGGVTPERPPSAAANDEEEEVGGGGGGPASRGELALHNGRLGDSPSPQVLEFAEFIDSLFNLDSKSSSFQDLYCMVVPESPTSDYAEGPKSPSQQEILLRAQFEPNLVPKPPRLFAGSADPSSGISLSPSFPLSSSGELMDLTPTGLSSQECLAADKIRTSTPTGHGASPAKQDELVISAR
Briefly: Inhibition of human DAGLalpha expressed in HEK293T cell membrane using [14C]SAG substrate at 10 uM in detergent free solution by scintillation counting based radio-TLC assay. To be noted: HEK-293T.

Assay [4] addresses T2, Fatty-acid amide hydrolase 1 (Rattus norvegicus, UniProt P97612).
T2 sequence (P97612 whole entry): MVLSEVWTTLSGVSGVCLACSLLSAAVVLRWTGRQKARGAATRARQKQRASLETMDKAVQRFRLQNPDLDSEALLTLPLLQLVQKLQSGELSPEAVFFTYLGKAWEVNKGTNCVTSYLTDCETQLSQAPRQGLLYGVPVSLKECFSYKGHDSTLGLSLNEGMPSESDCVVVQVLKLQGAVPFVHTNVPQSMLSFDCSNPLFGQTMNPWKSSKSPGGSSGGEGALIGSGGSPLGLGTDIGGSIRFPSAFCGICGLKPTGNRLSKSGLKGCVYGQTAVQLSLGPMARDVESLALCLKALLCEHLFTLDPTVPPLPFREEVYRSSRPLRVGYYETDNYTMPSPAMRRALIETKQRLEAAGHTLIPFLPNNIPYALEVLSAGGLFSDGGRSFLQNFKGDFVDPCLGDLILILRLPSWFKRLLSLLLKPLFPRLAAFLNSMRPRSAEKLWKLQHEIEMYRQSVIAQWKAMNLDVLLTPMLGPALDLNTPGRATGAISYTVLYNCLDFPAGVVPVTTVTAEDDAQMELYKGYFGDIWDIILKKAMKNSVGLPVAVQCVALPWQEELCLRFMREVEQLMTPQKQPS
The assay can be described thus: Inhibition of rat histidine tagged FAAH expressed in Escherichia coli by coumarin ester substrate fluorescence assay.

Assay [5] has as its target T1, Diacylglycerol lipase-alpha (Homo sapiens). The assay can be described thus: Inhibition of human DAGLalpha expressed in HEK293T cell membrane using [14C]SAG substrate at 10 uM in presence of 0.015% Triton X-100 by scintillation counting based radio-TLC assay. The assay is classed as cell membranes. The settings on record: HEK-293T. In a few lines: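 Sonicated HEK293T protein (100 μg) in 50 mM Tris pH 7.4 with 10 mM CaCl2. Inhibitor in DMSO (10% DMSO standard) preincubated 15 min at 37 °C. [14C]SAG was added to 20 μM final for 20 min at 37 °C, with Triton X-100 where the line states it. Quenched with 2:1 CHCl3/MeOH. Silica TLC in CHCl3/MeOH/NH4OH 86:14:0.75, then 12 h phosphorimaging. Activity = (2-AG+AA)/(2-AG+AA+SAG). Background-subtracted; n=1–2.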

Assay [6] has the same target. Briefly: Inhibition of human DAGLalpha expressed in HEK293T cell membrane using [14C]SAG substrate at 10 uM using JZL184 pretreated protein in detergent free solution by […]. The assay is classed as cell-based. To be noted: HEK-293T.

Active and inactive are the calls of the source. No cut-off for these calls is given here.

As to `CCCCCCCCCCC[C@@H](C[C@@H]1OC(=O)[C@H]1CCCCCC)OC(=O)[C@H](CC(C)C)NC=O` [ORLISTAT], the 50% inhibitory concentration (IC50) (usually the concentration needed to halve the response being measured) in assay [1] is 100 nM; in assay [2] it was under 1 nM. Also, in assay [3], the inhibition (usually the drop in the measured response relative to a control, in per cent) stood at 100%.
The molecule `O=C(Oc1ccc([N+](=O)[O-])cc1)N1CCC(C(O)(c2ccc3c(c2)OCO3)c2ccc3c(c2)OCO3)CC1` returned an IC50 in assay [4] of 974 nM. For the same molecule, the results for the inhibition in assay [5] and in assay [6] were 37% and 44%, respectively. In assay [3], the inhibition result is “inactive”.

The values above are taken from ChEMBL document CHEMBL2169869, “Assay and inhibition of diacylglycerol lipase activity” (Bioorg Med Chem Lett, 2012).
